Assays:
[1] = biological target: Serotonin 1 (5-HT1) receptor (Rattus norvegicus, UniProt P28564+P30940+P19327+P28565); experiment: Binding affinity towards 5-hydroxytryptamine 1 receptor using [3H]5-HT as a radioligand from rat frontal cortex homogenates; type: tissue-based
[2] = biological target: Serotonin 2 (5-HT2) receptor (Rattus norvegicus, UniProt P30994+P08909+P14842); experiment: Binding affinity at 5-hydroxytryptamine 2 receptor from rat frontal cortex homogenates by [3H]-spiperone displacement.; type: tissue-based
[3] = system: Rattus norvegicus; experiment: Decreased accumulation of 5-hydroxytryptophan after decarboxylase inhibition in the hypothalamus of rat at a dose 0.03mg/Kg, sc; type: functional, organism-based
How it was run: (§1)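 Male Wistar rats (~150 g) got drug sc in dilute HCl. NSD 1015 (100 mg/kg, ip) was given 30 min after drug and 30 min before decapitation. Hypothalamic 5-HTP was measured by LC with electrochemical detection. Results are mean ± SE, five rats per treated group and six controls; significance at P < 0.01.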

[4] = system: Rattus norvegicus; experiment: Decreased accumulation of 5-hydroxytryptophan after decarboxylase inhibition in the hypothalamus of rat at a dose 0mg/Kg, sc; type: functional, organism-based; how it was run: as §1
[5] = system: Rattus norvegicus; experiment: Effect on serotonin in rat whole brain, after sc administration (0.03 mg/kg dose) (experiment 1); type: functional, organism-based
How it was run: (§2)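 Drug was given sc in dilute HCl to male Wistar rats (~150 g), with decapitation 1 h later. Whole brains were frozen on dry ice and held at −15 °C. […] Results are mean ± SE, five rats/group, P < 0.05 versus vehicle control.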

[6] = system: Rattus norvegicus; experiment: Effect on serotonin in rat whole brain, after sc administration (0.1 mg/kg dose) (experiment 1); type: functional, organism-based
[7] = system: Rattus norvegicus; experiment: Effect on serotonin in rat whole brain, after sc administration (0.3 mg/kg dose) (experiment 1); type: functional, organism-based
[8] = system: Rattus norvegicus; experiment: Decreased accumulation of 5-hydroxytryptophan after decarboxylase inhibition in the hypothalamus of rat at a dose 0.01mg/Kg, sc; type: functional, organism-based; how it was run: as §1
[9] = system: Rattus norvegicus; experiment: Effect on concentration of 5HIAA in rat brain hypothalamus after 0.3 mg/kg sc administration; type: functional, organism-based; parameters: dose 0.3 mg/kg
How it was run: (§3)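 Male Wistar rats (~150 g) were injected sc with drug in dilute HCl and decapitated 1 h later. Hypothalamus and striatum were dissected and frozen on dry ice. […] Results are mean ± SE, five rats/group, P < 0.05.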

[10] = system: Rattus norvegicus; experiment: Effect on concentrations of serotonin in rat brain hypothalamus after 0.3 mg/kg sc administration; type: functional, organism-based; parameters: dose 0.3 mg/kg; how it was run: as §3
[11] = system: Rattus norvegicus; experiment: Effect on serotonin in rat whole brain, after sc administration (0 mg/kg dose) (experiment 1); type: functional, organism-based; how it was run: as §2
[12] = system: Rattus norvegicus; experiment: Effect on serotonin in rat whole brain, after sc administration (0.01 mg/kg dose) (experiment 2); type: functional, organism-based; how it was run: as §2
[13] = system: Rattus norvegicus; experiment: Effect on serotonin in rat whole brain, after sc administration (0 mg/kg dose) (experiment 2); type: functional, organism-based; how it was run: as §2
[14] = system: Rattus norvegicus; experiment: Effect on serotonin in rat whole brain, after sc administration (1 mg/kg dose) (experiment 1); type: functional, organism-based
[15] = system: Rattus norvegicus; experiment: Effect on serum corticosterone in serum of rats after sc administration (0.03 mg/kg dose) (experiment 1); type: functional, organism-based
How it was run: (§4)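 Male Wistar rats (~150 g) housed at 24 °C with lights 7 a.m.–7 p.m. Compound in dilute HCl given sc 1 h before decapitation. Serum corticosterone measured spectrofluorometrically, μg/100 mL. Five rats per group, mean ± SE. Significance set at P < 0.05 versus the vehicle control.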

[16] = system: Rattus norvegicus; experiment: Effect on serum corticosterone in serum of rats after sc administration (0.1 mg/kg dose) (experiment 1); type: functional, organism-based; how it was run: as §4
[17] = system: Rattus norvegicus; experiment: Effect on serum corticosterone in serum of rats after sc administration (0.3 mg/kg dose) (experiment 1); type: functional, organism-based; how it was run: as §4
[18] = system: Rattus norvegicus; experiment: Effect on serum corticosterone in serum of rats after sc administration (0 mg/kg dose) (experiment 1); type: functional, organism-based; how it was run: as §4
[19] = system: Rattus norvegicus; experiment: Effect on 5-hydroxyindoleacetic acid in rat whole brain, after sc administration (0.03 mg/kg dose) (experiment 2); type: functional, organism-based; how it was run: as §2
[20] = system: Rattus norvegicus; experiment: Effect on 5-hydroxyindoleacetic acid in rat whole brain, after sc administration (0.3 mg/kg dose) (experiment 1); type: functional, organism-based; how it was run: as §2
[21] = system: Rattus norvegicus; experiment: Effect on 5-hydroxyindoleacetic acid in rat whole brain, after sc administration (0 mg/kg dose) (experiment 1); type: functional, organism-based; how it was run: as §2
[22] = system: Rattus norvegicus; experiment: Effect on 5-hydroxyindoleacetic acid in rat whole brain, after sc administration (0 mg/kg dose) (experiment 2); type: functional, organism-based; how it was run: as §2
[23] = system: Rattus norvegicus; experiment: Effect on 5-hydroxyindoleacetic acid in rat whole brain, after sc administration (1 mg/kg dose) (experiment 1); type: functional, organism-based; how it was run: as §2
[24] = system: Rattus norvegicus; experiment: Effect on 3,4-dihydroxyphenylacetic acid concentration in rat striatum, after 0.1 mg/kg sc administration; type: functional; conditions: route subcutaneous
How it was run: (§5)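 Male Wistar rats (~150 g) were given drug or apomorphine HCl sc and decapitated 1 h later. Striatal DOPAC and HVA were quantified by LC with electrochemical detection. Results are mean ± SE, five rats/group, P < 0.05.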

[25] = system: Rattus norvegicus; experiment: Effect on homovanillic acid concentration in rat striatum, after 0.03 mg/kg sc administration; type: functional; conditions: route subcutaneous; how it was run: as §5
[26] = system: Rattus norvegicus; experiment: Minimum effective dose required to increase (MED) corticosterone in rat serum, sc; type: functional; conditions: read-out: MED
How it was run: (§6)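 Male Wistar rats (~150 g). Compound in dilute HCl given sc at graded doses 1 h before decapitation. Whole-brain 5-HIAA measured by LC with electrochemical detection; serum corticosterone measured spectrofluorometrically. Minimum effective dose is the lowest dose giving a significant difference from control (P < 0.05).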

[27] = system: Rattus norvegicus; experiment: Minimum effective dose required to suppressing (MED) 5HIAA concentration in rat when administered sc; type: functional; conditions: read-out: MED; how it was run: as §6
[28] = system: Rattus norvegicus; experiment: Effect of Metergoline on the elevation of serum corticosterone, after sc administration (0.03 mg/kg) Metergoline pretreament; type: functional, organism-based
How it was run: (§7)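 Male Wistar rats (~150 g) received metergoline (3 mg/kg, ip) or no pretreatment. Drug was given sc in dilute HCl 1 h later, and rats were decapitated 1 h after that. Serum corticosterone was determined spectrofluorometrically. Results are mean ± SE, five rats/group, P < 0.05 versus the corresponding control.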

[29] = system: Rattus norvegicus; experiment: Effect of Metergoline on the elevation of serum corticosterone, after sc administration (0.1 mg/kg) Metergoline pretreament; type: functional, organism-based; how it was run: as §7
[30] = system: Rattus norvegicus; experiment: Effect of Metergoline on the elevation of serum corticosterone, after sc administration (1.0 mg/kg) Metergoline pretreament; type: functional, organism-based; how it was run: as §7
[31] = species: Rattus norvegicus; experiment: Effect of fluoxetine on the elevation of serum corticosterone at a dose 100 ug/mL, No pretreatment; type: functional, organism-based
How it was run: (§8)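 Rats got fluoxetine HCl (10 mg/kg, ip) or no pretreatment. 16 h later, drug (0.3 mg/kg, sc, dilute HCl) or p-chloroamphetamine HCl (2.5 mg/kg, ip) was given, with decapitation 1 h after. Serum corticosterone was measured spectrofluorometrically. Results are mean ± SE, five male Wistar rats/group, P < 0.05.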

[32] = species: Rattus norvegicus; experiment: Effect of fluoxetine on the elevation of serum corticosterone, Fluoxetine pretreament; type: functional, organism-based; how it was run: as §8
[33] = species: Rattus norvegicus; experiment: Effect of […] on the elevation of serum corticosterone at a dose 100 ug/mL No pretreatment; type: functional, organism-based
How it was run: as §8, with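 “p-chlorophenylalanine (300” for “fluoxetine HCl (10”, “24” for “16”, “and rats were killed” for “with decapitation”, “rats/group.” for “rats/group, P < 0.05.”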

## C[C@@H]1C=C2c3cccc4c3[C@@H](CN4)C[C@H]2N(C)C1
[1]
  IC50: 17 nM
[2]
  IC50: 1665 nM
[3]
  Concentration: 1.19 nM/g
[4]
  Concentration: 1.92 nM/g
[5]
  Concentration: 2.8 nM/g
[6]
  Concentration: 2.59 nM/g
[7]
  Concentration: 2.95 nM/g
[8]
  Concentration: 1.64 nM/g
[9]
  Concentration: 2.18 mg/kg
[10]
  Concentration: 4.78 mg/kg
[11]
  Concentration: 2.32 nM/g
[12]
  Concentration: 2.67 nM/g
[13]
  Concentration: 2.66 nM/g
[14]
  Concentration: 3.02 nM/g
[15]
  Concentration: 6.5 nM/g
[16]
  Concentration: 33.8 nM/g
[17]
  Concentration: 46.6 nM/g
[18]
  Concentration: 4.3 nM/g
[19]
  Concentration: 1.9 nM/g
[20]
  Concentration: 1.45 nM/g
[21]
  Concentration: 1.89 nM/g
[22]
  Concentration: 2.2 nM/g
[23]
  Concentration: 1.47 nM/g
[24]
  DOPAC concentration: 4.44 nM/g
[25]
  Homovanillic acid concentration: 2.89 nM/g
[26]
  minimal effective dose: 0.1 mg/kg
[27]
  minimal effective dose: 0.03 mg/kg
[28]
  Serum corticosterone: 22.1 µg/mL
[29]
  Serum corticosterone: 46.8 µg/mL
[30]
  Serum corticosterone: 61.2 µg/mL
[31]
  Serum corticosterone: < 68.2 µg/mL
[32]
  Serum corticosterone: < 61.2 µg/mL
[33]
  Serum corticosterone: 47.3 µg/mL
